Measurements from ChEMBL document CHEMBL2429728, “Novel Macrocyclic Amidinoureas: Potent Non-Azole Antifungals Active against Wild-Type and Resistant Candida Species” (2013).
In brackets after ≈: the same amount, converted by molar mass.

Assays:
Format in all cases: functional
Nakaseomyces glabratus [1] = assay: Antifungal activity against fluconazole-resistant Candida glabrata DSY2271 increase expressing of CgCDR2 genes after 24 hrs by visually and spectrophotometric analysis; conditions: DSY2271, 24 h
Outline: (§1)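 Endpoint is MIC90, in μg/mL, read at 24 h by both visual inspection and spectrophotometry.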

Nakaseomyces glabratus [2] = assay: Antifungal activity against fluconazole-resistant Candida glabrata DSY2254 increase expressing of CgCDR1 and CgCDR2 genes after 24 hrs by visually and spectrophotometric analysis; conditions: DSY2254, 24 h; outline: as §1
Nakaseomyces glabratus [3] = assay: Antifungal activity against fluconazole-resistant Candida glabrata DSY756 increase expressing of CgCDR1, CgCDR2, and CgSNQ2 genes after 24 hrs by visually and spectrophotometric analysis; conditions: DSY756, 24 h; outline: as §1
Nakaseomyces glabratus [4] = assay: Antifungal activity against fluconazole-resistant Candida glabrata DSY754 increase expressing of CgCDR1 gene after 24 hrs by visually and spectrophotometric analysis; conditions: DSY754, 24 h; outline: as §1
Nakaseomyces glabratus [5] = assay: Antifungal activity against fluconazole-resistant Candida glabrata DSY530 increase expressing of CgCDR1 gene after 24 hrs by visually and spectrophotometric analysis; conditions: DSY530, 24 h; outline: as §1
Candida albicans [6] = assay: Antifungal activity against fluconazole-resistant Candida albicans DSY751 harboring ERG11 gene mutant and increase expressing of MDR1 gene after 24 hrs by visually and spectrophotometric analysis; conditions: DSY751, 24 h; outline: as §1
Candida albicans [7] = assay: Antifungal activity against fluconazole-resistant Candida albicans DSY775 harboring ERG11 gene mutant and increase expressing of CDR1 and CDR2 genes after 24 hrs by visually and spectrophotometric analysis; conditions: DSY775, 24 h; outline: as §1
Candida albicans [8] = assay: Antifungal activity against fluconazole-resistant Candida albicans DSY735 expressing high level of CDR1 and CDR2 genes after 24 hrs by visually and spectrophotometric analysis; conditions: DSY735, 24 h; outline: as §1
Candida albicans [9] = assay: Antifungal activity against fluconazole-resistant Candida albicans DSY292 harboring ERG11 gene mutant and increase expressing of MDR1 gene after 24 hrs by visually and spectrophotometric analysis; conditions: DSY292, 24 h; outline: as §1
Candida albicans [10] = assay: Antifungal activity against fluconazole-resistant Candida albicans DSY348 harboring ERG11 gene mutant and increase expressing of CDR1 and CDR2 genes after 24 hrs by visually and spectrophotometric analysis; conditions: DSY348, 24 h; outline: as §1
Candida albicans [11] = assay: Antifungal activity against fluconazole-resistant Candida albicans DSY289 harboring ERG11 gene mutant and increase expressing of CDR1 and CDR2 genes after 24 hrs by visually and spectrophotometric analysis; conditions: DSY289, 24 h; outline: as §1
Candida albicans [12] = assay: Antifungal activity against fluconazole-resistant Candida albicans DSY296 harboring ERG11 gene mutant and increase expressing of CDR1 and CDR2 genes after 24 hrs by visually and spectrophotometric analysis; conditions: DSY296, 24 h; outline: as §1
Candida albicans [13] = assay: Antifungal activity against fluconazole-resistant Candida albicans DSY284 harboring ERG11 gene mutant and increase expressing of CDR1 and CDR2 genes after 24 hrs by visually and spectrophotometric analysis; conditions: DSY284, 24 h; outline: as §1
Nakaseomyces glabratus [14] = assay: Antifungal activity against wild type Candida glabrata after 24 hrs by visually and spectrophotometric analysis
Candida tropicalis [15] = assay: Antifungal activity against wild type Candida tropicalis after 24 hrs by visually and spectrophotometric analysis
Candida parapsilosis = assay: Antifungal activity against wild type Candida parapsilosis ATCC 34136 after 24 hrs by visually and spectrophotometric analysis; conditions: Lodderomyces parapsilosis, ATCC 34136, 24 h
Pichia kudriavzevii = assay: Antifungal activity against wild type Candida krusei ATCC 14243 after 24 hrs by visually and spectrophotometric analysis; conditions: ATCC 14243, 24 h
Candida albicans [16] = assay: Antifungal activity against wild type Candida albicans ATCC 60193 after 24 hrs by visually and spectrophotometric analysis; conditions: ATCC 60193, 24 h
Candida tropicalis [17] = assay: Antifungal activity against Candida tropicalis ATCC 200956 after 24 hrs by visually and spectrophotometric analysis; conditions: ATCC 200956, 24 h
Outline: (§2)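 Read-out is MIC90 in μg/mL, scored at 24 h both by eye and spectrophotometrically. The panel is Candida isolates that earlier reports describe as amphotericin B-resistant, with amphotericin B run alongside as the reference drug.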

Clavispora lusitaniae [18] = assay: Antifungal activity against Candida lusitaniae ATCC 60247 after 24 hrs by visually and spectrophotometric analysis; conditions: ATCC 60247, 24 h; outline: as §2
Clavispora lusitaniae [19] = assay: Antifungal activity against Candida lusitaniae ATCC 24348 after 24 hrs by visually and spectrophotometric analysis; conditions: ATCC 24348, 24 h; outline: as §2
Clavispora lusitaniae [20] = assay: Antifungal activity against Candida lusitaniae ATCC 200953 after 24 hrs by visually and spectrophotometric analysis; outline: as §2
Clavispora lusitaniae [21] = assay: Antifungal activity against Candida lusitaniae ATCC 200952 after 24 hrs by visually and spectrophotometric analysis; outline: as §2
Clavispora lusitaniae [22] = assay: Antifungal activity against Candida lusitaniae ATCC 200951 after 24 hrs by visually and spectrophotometric analysis; outline: as §2
Clavispora lusitaniae [23] = assay: Antifungal activity against Candida lusitaniae ATCC 200950 after 24 hrs by visually and spectrophotometric analysis; conditions: ATCC 200950, 24 h; outline: as §2
Candida albicans [24] = assay: Antifungal activity against Candida albicans ATCC 200955 after 24 hrs by visually and spectrophotometric analysis; conditions: ATCC 200955, 24 h; outline: as §1
Kluyveromyces marxianus = assay: Antifungal activity against wild type Candida kefyr after 24 hrs by visually and spectrophotometric analysis
[25] = test system: Meyerozyma guilliermondii; assay: Antifungal activity against wild type Candida guilliermondii after 24 hrs by visually and spectrophotometric analysis

Row | Structure (SMILES) | MIC90 (Nakaseomyces glabratus [1]) [µg/mL] | MIC90 (Nakaseomyces glabratus [2]) [µg/mL] | MIC90 (Nakaseomyces glabratus [3]) [µg/mL] | MIC90 (Nakaseomyces glabratus [4]) [µg/mL] | MIC90 (Nakaseomyces glabratus [5]) [µg/mL] | MIC90 (Candida albicans [6]) [µg/mL] | MIC90 (Candida albicans [7]) [µg/mL] | MIC90 (Candida albicans [8]) [µg/mL] | MIC90 (Candida albicans [9]) [µg/mL] | MIC90 (Candida albicans [10]) [µg/mL] | MIC90 (Candida albicans [11]) [µg/mL] | MIC90 (Candida albicans [12]) [µg/mL] | MIC90 (Candida albicans [13]) [µg/mL] | MIC90 (Candida tropicalis [17]) [µg/mL] | MIC90 (Clavispora lusitaniae [18]) [µg/mL] | MIC90 (Clavispora lusitaniae [19]) [µg/mL] | MIC90 (Clavispora lusitaniae [20]) [µg/mL] | MIC90 (Clavispora lusitaniae [21]) [µg/mL] | MIC90 (Clavispora lusitaniae [22]) [µg/mL] | MIC90 (Clavispora lusitaniae [23]) [µg/mL] | other results
1 | C[C@@H](c1ncncc1F)[C@](O)(Cn1cncn1)c1ccc(F)cc1F [VORICONAZOLE] | 0.125 (≈ 0.358 µM) | 2 (≈ 5.73 µM) | 4 (≈ 11.5 µM) | 2 (≈ 5.73 µM) | 0.5 (≈ 1.43 µM) | 0.25 (≈ 0.716 µM) | 8 (≈ 22.9 µM) | 2 (≈ 5.73 µM) | 2 (≈ 5.73 µM) | 0.25 (≈ 0.716 µM) | 8 (≈ 22.9 µM) | 8 (≈ 22.9 µM) | 4 (≈ 11.5 µM) | – | – | – | – | – | – | – | –
2 | C/C=C/CNC(=N)NCCCCCCCCN1CCCCCCCCNC(=N)NC1=O | – | – | – | – | – | – | – | – | – | – | – | – | – | – | – | – | – | – | – | – | MIC50 (Nakaseomyces glabratus [14]): 20 µg/mL (≈ 45.9 µM); MIC50 (Candida tropicalis [15]): 1.25 µg/mL (≈ 2.87 µM); MIC50 (Candida parapsilosis): 5 µg/mL (≈ 11.5 µM); MIC50 (Pichia kudriavzevii): 5 µg/mL (≈ 11.5 µM); MIC50 (Candida albicans [16]): 2.5 µg/mL (≈ 5.74 µM)
3 | C[C@@H]1[C@H](O)[C@@H](C)/C=C/C=C/C=C/C=C/C=C/C=C/C=C/[C@H](O[C@@H]2O[C@H](C)[C@@H](O)[C@H](N)[C@@H]2O)C[C@@H]2O[C@](O)(C[C@@H](O)C[C@@H](O)[C@H](O)CC[C@@H](O)C[C@@H](O)CC(=O)O[C@H]1C)C[C@H](O)[C@H]2C(=O)O [AMPHOTERICIN B] | – | – | – | – | – | – | – | – | – | – | – | – | – | 8 (≈ 8.66 µM) | 0.125 (≈ 0.135 µM) | 0.125 (≈ 0.135 µM) | 1 (≈ 1.08 µM) | 2 (≈ 2.16 µM) | 1 (≈ 1.08 µM) | 1 (≈ 1.08 µM) | MIC90 (Candida albicans [24]): 2 µg/mL (≈ 2.16 µM)
4 | C/C=C/CNC(=N)NCCCCCCCCN1CCCCOC(=O)CCNC(=N)NC1=O.O=C(O)C(F)(F)F | 64 | 128 | 128 | 64 | 64 | 16 | 16 | 8 | 16 | 8 | 8 | 16 | 16 | 16 | 4 | 4 | 8 | 4 | 4 | 8 | MIC90 (Candida albicans [24]): 8 µg/mL; MIC90 (Nakaseomyces glabratus [14]): 64 µg/mL; MIC90 (Kluyveromyces marxianus): 32 µg/mL; MIC90 (Candida tropicalis [15]): 32 µg/mL; MIC90 (Candida parapsilosis): 32 µg/mL; MIC90 (Pichia kudriavzevii): 64 µg/mL; MIC90 [25]: 32 µg/mL; MIC90 (Candida albicans [16]): 32 µg/mL
5 | C/C=C/CNC(=N)NCCCCCCCCN1CCCCOc2ccccc2CNC(=N)NC1=O.O=C(O)C(F)(F)F | 64 | 64 | 64 | 64 | 64 | 16 | 16 | 8 | 16 | 8 | 8 | 16 | 16 | 16 | 16 | 8 | 16 | 8 | 8 | 8 | MIC90 (Candida albicans [24]): 8 µg/mL; MIC90 (Nakaseomyces glabratus [14]): 64 µg/mL; MIC90 (Kluyveromyces marxianus): 4 µg/mL; MIC90 (Candida tropicalis [15]): 8 µg/mL; MIC90 (Candida parapsilosis): 8 µg/mL; MIC90 (Pichia kudriavzevii): 32 µg/mL; MIC90 [25]: 16 µg/mL; MIC90 (Candida albicans [16]): 16 µg/mL
